Assay results published in ChEMBL document CHEMBL3745677, “Discovery of 6-(4-{[5-Cyclopropyl-3-(2,6-dichlorophenyl)isoxazol-4-yl]methoxy}piperidin-1-yl)-1-methyl-1H-indole-3-carboxylic Acid: A Novel FXR Agonist for the Treatment of Dyslipidemia” (J Med Chem, 2015).

Experiments:
Mus musculus = experiment: Antidyslipidemic activity in western-diet fed mouse expressing LDL-receptor (-/-) assessed as decrease in very-low density lipoprotein level at 1 mg/kg qd for a week administered via gavage by FPLC analysis; assay type: functional; conditions: po
Outline: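 LDLR null male mice, six per group, were dosed by gavage once daily for one week (vehicle 5% Solutol, 5% EtOH, 1% wt/v CMC; 5 mL/kg). Serum was collected by cardiac puncture on day 7 under CO2 anaesthesia. Pooled serum from each treatment group was fractionated by FPLC to quantify VLDL and LDL.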

[1] = Terminal half life in cynomolgus monkey at 3 mg/kg, po by LC-MS/MS analysis; assay type: ADME, organism-based, Macaca fascicularis; conditions: in vivo, read-out: beta t1/2 (converted)
Outline: (§1)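 Oral/nasogastric dosing at 3 mpk in 1.0% CMC/0.25% PS80/0.05% antifoam in purified water. Plasma samples collected and analyzed by LC-MS/MS; parameters reported as mean ± SD, N=2-3.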

Rattus norvegicus [2] = experiment: Antidyslipidemic activity in ZDF rat assessed as HDL level at 10 mg/kg for 9 days by FPLC analysis (reference value: 48.3 mg/dL); assay type: functional, Zucker
[3] = AUC (0 to 24 hrs) in Sprague-Dawley rat at 3 mg/kg, po by LC-MS/MS analysis; assay type: ADME, organism-based; design: time < 24 hr, dose 3 mg/kg, route oral; conditions: in vivo
Outline: (§2)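 Sprague Dawley rats, Beagle dogs and Cynomolgus monkeys were dosed IV at 1 mg/kg (rat, dog) or 0.91 mpk (monkey) in 5% Solutol/5% EtOH in saline. Oral/nasogastric dosing was 3 mpk in 1.0% CMC/0.25% PS80/0.05% antifoam in purified water. Samples were processed to plasma and analysed by LC-MS/MS; values are mean ± SD, N=2-3.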

[4] = Initial plasma concentration in cynomolgus monkey at 0.91 mg/kg, iv by LC-MS/MS analysis; assay type: ADME, organism-based, Macaca fascicularis
Outline: (§3)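 Intravenous dose given in 5% Solutol / 5% EtOH in saline (1 mg/kg rat and dog, 0.91 mpk monkey). Plasma samples collected and analyzed by LC-MS/MS; parameters reported as mean ± SD, N=2-3.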

[5] = Terminal half life in beagle dog at 1 mg/kg, iv by LC-MS/MS analysis; assay type: ADME, organism-based, Canis lupus familiaris; conditions: in vivo, read-out: beta t1/2 (converted); outline: as §3
Rattus norvegicus [6] = experiment: Antidyslipidemic activity in ZDF rat assessed as VLDL level at 30 mg/kg for 9 days by FPLC analysis (reference value: 35 mg/dL); assay type: functional, Zucker
[7] = Terminal half life in Sprague-Dawley rat at 3 mg/kg, po by LC-MS/MS analysis; assay type: ADME, organism-based; conditions: in vivo, read-out: beta t1/2 (converted); outline: as §1
[8] = Cmax in Sprague-Dawley rat at 3 mg/kg, po by LC-MS/MS analysis; assay type: ADME, organism-based; design: dose 3 mg/kg, route oral; conditions: in vivo; outline: as §2
[9] = molecular target: T1, Mineralocorticoid receptor (Homo sapiens, UniProt P08235); experiment: Agonist activity at mineralocorticoid receptor (unknown origin) expressed in HEK293 cells assessed as transcriptional activation; assay type: cell-based
T1 sequence (P08235 whole entry): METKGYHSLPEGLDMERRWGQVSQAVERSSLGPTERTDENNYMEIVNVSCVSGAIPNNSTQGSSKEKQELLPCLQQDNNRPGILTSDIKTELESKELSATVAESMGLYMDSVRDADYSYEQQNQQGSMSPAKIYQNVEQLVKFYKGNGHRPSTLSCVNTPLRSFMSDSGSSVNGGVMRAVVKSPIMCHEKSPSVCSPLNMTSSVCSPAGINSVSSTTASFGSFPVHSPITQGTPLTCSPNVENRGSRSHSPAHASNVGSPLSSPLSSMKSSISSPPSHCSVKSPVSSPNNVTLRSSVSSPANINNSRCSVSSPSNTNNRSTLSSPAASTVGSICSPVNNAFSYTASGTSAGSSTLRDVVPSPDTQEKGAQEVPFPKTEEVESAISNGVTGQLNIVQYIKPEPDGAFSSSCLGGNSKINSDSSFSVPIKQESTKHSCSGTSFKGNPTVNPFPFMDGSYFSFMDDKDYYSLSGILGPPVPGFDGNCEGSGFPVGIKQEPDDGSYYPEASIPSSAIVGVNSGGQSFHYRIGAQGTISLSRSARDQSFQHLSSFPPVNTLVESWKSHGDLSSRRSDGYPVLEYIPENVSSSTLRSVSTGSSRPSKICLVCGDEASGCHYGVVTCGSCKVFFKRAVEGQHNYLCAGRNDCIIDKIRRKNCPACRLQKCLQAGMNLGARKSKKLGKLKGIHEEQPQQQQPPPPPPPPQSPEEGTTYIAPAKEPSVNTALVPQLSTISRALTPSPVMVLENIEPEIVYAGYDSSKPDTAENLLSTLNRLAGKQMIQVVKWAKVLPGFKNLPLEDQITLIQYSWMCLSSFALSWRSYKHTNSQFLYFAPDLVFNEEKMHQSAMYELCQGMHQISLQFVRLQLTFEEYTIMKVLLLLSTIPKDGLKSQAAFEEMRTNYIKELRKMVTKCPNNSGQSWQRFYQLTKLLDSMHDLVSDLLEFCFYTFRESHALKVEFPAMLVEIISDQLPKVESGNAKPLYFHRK

`Cn1cc(C(=O)O)c2ccc(N3CCC(OCc4c(-c5c(Cl)cccc5Cl)noc4C4CC4)CC3)cc21` [TERN-101] gave an inhibition in vivo at 1 mg/kg (Mus musculus) of 59%, a half-life [1] of 9 h and an Activity (Rattus norvegicus [2]) of 74.4 mg/dL. It also gave an AUC(0-t) at 24 h [3] of 0.365 µg·h/mL, a C0 [4] of 4.22 µg/mL and a half-life [5] of 10 h. The Activity (Rattus norvegicus [6]) was 13.2 mg/dL, the half-life [7] was 2 h and the Cmax [8] was 0.13 µg/mL. For the same compound, the EC50 [9] was greater than 10 µM.
